Assay results as given in ChEMBL document CHEMBL1140074, “Aminoacyl-anthraquinone conjugates as telomerase inhibitors: synthesis, biophysical and biological evaluation” (J Med Chem, 2008).

How the values were obtained:
[1] = target: DNA polymerase I, thermostable (Thermus aquaticus, UniProt P19821); test: Inhibition of Taq polymerase
Summary of the method: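 PCR with 2.5 ng pBR322 template and primers Tup/Tdown (0.5 µM) amplifying plasmid bases 906-1064. Compounds tested from 20 nM to 40 µM. Run 25 cycles of 94 °C, 65 °C and 72 °C (30 s each). Products resolved on 2% agarose in TBE and stained with ethidium bromide.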

[2] = target: Telomerase reverse transcriptase (Homo sapiens, UniProt O14746); test: Inhibition of telomerase in human JR8 cells by TRAP assay; format: cell-based
Summary of the method: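 Telomerase source was a CHAPS lysate of exponentially growing JR8 cells (500 ng protein per reaction). Elongation 30 min at 30 °C, then 30 PCR cycles. Products run on 10% PAGE with phosphorimager read-out, in triplicate. Drug levels kept below those inhibiting Taq.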

[3] = species on record: Homo sapiens; test: Binding affinity to human telomeric DNA sequence assessed as stabilization of G-quadruplex at 10 uM by thermal denaturation
Summary of the method: (§1)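 Fluorescence melting in a LightCycler of 0.25 µM telomeric oligonucleotide HTS (5'-FAM, 3'-methyl red) in LiP buffer (10 mM LiOH, 50 mM KCl, pH 7.4 with H3PO4). Samples were denatured at 95 °C for 5 min, then cooled and reheated at 0.5 °C/min in 1 °C steps with 2 min equilibration per step. Excitation 488 nm, emission 520 nm. ΔTm was taken relative to ligand-free DNA.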

[4] = species on record: Homo sapiens; test: Binding affinity to human telomeric DNA sequence assessed as stabilization of G-quadruplex at 1 uM by thermal denaturation; summary of the method: as §1
[5] = test system: HeLa; test: Cytotoxicity against human HeLa cells expressing telomerase after 96 hrs by MTT assay; format: functional, cell-based
Summary of the method: (§2)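 Cells grown in DMEM with 10% heat-inactivated FCS, penicillin/streptomycin, 37 °C, 5% CO2. Plated at 10000 cells/well and left overnight, then exposed to eight serial dilutions in triplicate for 96 h. MTT added to 0.8 mg/mL final for 2 h, formazan dissolved in DMSO, absorbance read at 540 nm. IC50 from sigmoidal dose-response fits.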

[6] = Cytotoxicity against human 293T cells expressing telomerase after 96 hrs by MTT assay; format: cell-based; settings: HEK-293T; summary of the method: as §2

Telomerase reverse transcriptase, sequence (O14746 whole entry): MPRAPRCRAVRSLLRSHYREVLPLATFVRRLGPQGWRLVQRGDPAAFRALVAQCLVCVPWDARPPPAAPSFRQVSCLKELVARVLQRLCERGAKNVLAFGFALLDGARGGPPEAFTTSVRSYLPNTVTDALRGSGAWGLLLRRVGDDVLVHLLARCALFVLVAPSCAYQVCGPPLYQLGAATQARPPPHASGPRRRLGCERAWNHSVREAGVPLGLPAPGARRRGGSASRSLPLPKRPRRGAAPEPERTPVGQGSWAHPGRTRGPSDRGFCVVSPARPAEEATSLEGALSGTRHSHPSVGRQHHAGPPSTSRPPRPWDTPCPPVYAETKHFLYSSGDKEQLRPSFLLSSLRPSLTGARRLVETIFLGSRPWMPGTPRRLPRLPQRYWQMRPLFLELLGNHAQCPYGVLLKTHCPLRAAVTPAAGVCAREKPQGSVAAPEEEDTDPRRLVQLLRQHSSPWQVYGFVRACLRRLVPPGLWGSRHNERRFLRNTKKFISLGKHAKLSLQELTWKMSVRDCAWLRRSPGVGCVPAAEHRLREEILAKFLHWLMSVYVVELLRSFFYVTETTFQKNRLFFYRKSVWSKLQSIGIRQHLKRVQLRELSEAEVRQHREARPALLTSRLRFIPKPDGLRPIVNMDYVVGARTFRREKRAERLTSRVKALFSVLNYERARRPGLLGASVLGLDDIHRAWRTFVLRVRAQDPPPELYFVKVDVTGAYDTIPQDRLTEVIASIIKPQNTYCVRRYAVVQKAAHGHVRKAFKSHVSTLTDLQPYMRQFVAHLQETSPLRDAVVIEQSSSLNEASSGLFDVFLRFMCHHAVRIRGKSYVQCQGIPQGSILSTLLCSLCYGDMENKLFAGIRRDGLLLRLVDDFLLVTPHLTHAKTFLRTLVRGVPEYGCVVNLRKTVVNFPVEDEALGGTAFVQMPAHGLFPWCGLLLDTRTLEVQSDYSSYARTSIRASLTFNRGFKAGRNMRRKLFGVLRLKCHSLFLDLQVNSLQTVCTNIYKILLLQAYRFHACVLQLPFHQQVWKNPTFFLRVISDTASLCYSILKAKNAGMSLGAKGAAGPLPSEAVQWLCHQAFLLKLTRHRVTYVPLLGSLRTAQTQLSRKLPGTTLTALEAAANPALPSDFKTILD
DNA polymerase I, thermostable, sequence (P19821 whole entry): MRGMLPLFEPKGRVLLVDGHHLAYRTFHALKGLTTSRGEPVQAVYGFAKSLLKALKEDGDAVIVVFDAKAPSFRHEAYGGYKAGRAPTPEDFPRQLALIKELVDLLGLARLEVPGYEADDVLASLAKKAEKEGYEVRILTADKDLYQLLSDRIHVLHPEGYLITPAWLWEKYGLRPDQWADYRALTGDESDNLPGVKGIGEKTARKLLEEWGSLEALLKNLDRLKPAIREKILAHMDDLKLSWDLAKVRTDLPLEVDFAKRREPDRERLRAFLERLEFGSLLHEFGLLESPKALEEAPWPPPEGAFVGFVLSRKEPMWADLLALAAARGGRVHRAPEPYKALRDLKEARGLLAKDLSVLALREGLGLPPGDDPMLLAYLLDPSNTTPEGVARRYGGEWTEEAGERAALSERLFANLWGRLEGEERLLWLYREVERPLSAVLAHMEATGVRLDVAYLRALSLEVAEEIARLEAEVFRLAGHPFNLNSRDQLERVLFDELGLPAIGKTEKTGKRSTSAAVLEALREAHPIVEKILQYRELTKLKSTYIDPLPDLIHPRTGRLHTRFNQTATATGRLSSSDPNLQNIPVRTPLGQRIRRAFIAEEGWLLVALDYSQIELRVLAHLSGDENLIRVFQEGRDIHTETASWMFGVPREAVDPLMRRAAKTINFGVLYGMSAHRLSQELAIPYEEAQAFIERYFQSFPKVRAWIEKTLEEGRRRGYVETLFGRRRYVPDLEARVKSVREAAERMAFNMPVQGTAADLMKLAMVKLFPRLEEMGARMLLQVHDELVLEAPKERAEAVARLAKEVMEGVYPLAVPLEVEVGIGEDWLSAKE

| Structure (SMILES) | EC50 [1] [µM] | EC50 [2] [µM] | ΔTm [3] [°C] | ΔTm [4] [°C] | IC50 [5] [µM] | IC50 [6] [µM] |
| --- | --- | --- | --- | --- | --- | --- |
| NC(N)=NCCC[C@H](N)C(=O)NCC(=O)Nc1ccc2c(c1)C(=O)c1ccc(NC(=O)CNC(=O)[C@@H](N)CCCN=C(N)N)cc1C2=O | 10 | 0.8 |  |  |  |  |
| N=C(N)NCCC[C@H](N)C(=O)NCCNC(=O)c1ccc2c(c1)C(=O)c1cc(C(=O)NCCNC(=O)[C@@H](N)CCCNC(=N)N)ccc1C2=O |  |  | 16.2 | 5.1 | 35 | 85 |
| N[C@@H](CO)C(=O)NCCNC(=O)c1ccc2c(c1)C(=O)c1cc(C(=O)NCCNC(=O)[C@@H](N)CO)ccc1C2=O | > 40 | > 40 | 2.1 | 0.3 |  |  |
| NC(N)=NCCC[C@H](N)C(=O)NCCNC(=O)c1ccc2c(c1)C(=O)c1cc(C(=O)NCCNC(=O)[C@@H](N)CCCN=C(N)N)ccc1C2=O | 10 | 1.2 |  |  |  |  |
| O=C1c2c(O)ccc(O)c2C(=O)c2c(NCCNCCO)ccc(NCCNCCO)c21 [MITOXANTRONE] |  |  |  |  | < 0.1 | < 0.1 |
| CC(C)C[C@H](N)C(=O)NCCNC(=O)c1ccc2c(c1)C(=O)c1cc(C(=O)NCCNC(=O)[C@@H](N)CC(C)C)ccc1C2=O | > 40 | > 40 | 2.7 | 0.3 |  |  |
| NCC(=O)NCCNC(=O)c1ccc2c(c1)C(=O)c1ccc(C(=O)NCCNC(=O)CN)cc1C2=O | > 40 | > 40 | 2.9 | 0.3 |  |  |
| N=C(N)NCCC[C@H](N)C(=O)NCCC(=O)Nc1ccc2c(c1)C(=O)c1ccc(NC(=O)CCNC(=O)[C@@H](N)CCCNC(=N)N)cc1C2=O |  |  | 25 | 4.8 | 100 | > 100 |
| C[C@@H](O)[C@H](N)C(=O)NCCNC(=O)c1ccc2c(c1)C(=O)c1ccc(C(=O)NCCNC(=O)[C@@H](N)[C@@H](C)O)cc1C2=O | > 40 | > 40 | 1.9 | 0.4 |  |  |
| NCC(=O)NCCNC(=O)c1ccc2c(c1)C(=O)c1cc(C(=O)NCCNC(=O)CN)ccc1C2=O | > 40 | > 40 | 3.3 | 0.4 |  |  |
| N[C@@H](Cc1ccccc1)C(=O)NCCC(=O)Nc1ccc2c(c1)C(=O)c1cc(NC(=O)CCNC(=O)[C@@H](N)Cc3ccccc3)ccc1C2=O | > 40 | > 40 | 7 | 0.3 |  |  |
| N[C@@H](Cc1ccccc1)C(=O)NCC(=O)Nc1ccc2c(c1)C(=O)c1ccc(NC(=O)CNC(=O)[C@@H](N)Cc3ccccc3)cc1C2=O | > 40 | > 40 | 0.6 | 0.5 |  |  |
| C[C@H](N)C(=O)NCCNC(=O)c1ccc2c(c1)C(=O)c1ccc(C(=O)NCCNC(=O)[C@H](C)N)cc1C2=O | > 40 | > 40 | 4.4 | 0.4 |  |  |
| N=C(N)NCCC[C@H](N)C(=O)NCC(=O)Nc1ccc2c(c1)C(=O)c1ccc(NC(=O)CNC(=O)[C@@H](N)CCCNC(=N)N)cc1C2=O |  |  | 22.9 | 9.8 | 89 | 86 |
| C[C@H](N)C(=O)NCCNC(=O)c1ccc2c(c1)C(=O)c1cc(C(=O)NCCNC(=O)[C@H](C)N)ccc1C2=O | > 40 | > 40 | 3.9 | 0.5 |  |  |
| C[C@@H](O)[C@H](N)C(=O)NCCNC(=O)c1ccc2c(c1)C(=O)c1cc(C(=O)NCCNC(=O)[C@@H](N)[C@@H](C)O)ccc1C2=O | > 40 | > 40 | 3.2 | 0.3 |  |  |
| N[C@@H](Cc1ccccc1)C(=O)NCCC(=O)Nc1ccc2c(c1)C(=O)c1ccc(NC(=O)CCNC(=O)[C@@H](N)Cc3ccccc3)cc1C2=O | > 40 | > 40 | 4.3 | 0.5 |  |  |
| N[C@@H](CO)C(=O)NCCNC(=O)c1ccc2c(c1)C(=O)c1ccc(C(=O)NCCNC(=O)[C@@H](N)CO)cc1C2=O | > 40 | > 40 | 2.5 | 0.3 |  |  |
| N[C@@H](Cc1ccccc1)C(=O)NCCNC(=O)c1ccc2c(c1)C(=O)c1ccc(C(=O)NCCNC(=O)[C@@H](N)Cc3ccccc3)cc1C2=O | > 40 | > 40 | 1.1 | 0.2 |  |  |
| CC(C)C[C@H](N)C(=O)NCCNC(=O)c1ccc2c(c1)C(=O)c1ccc(C(=O)NCCNC(=O)[C@@H](N)CC(C)C)cc1C2=O | > 40 | > 40 | 1.3 | 0.2 |  |  |
| N[C@@H](Cc1ccccc1)C(=O)NCCNC(=O)c1ccc2c(c1)C(=O)c1cc(C(=O)NCCNC(=O)[C@@H](N)Cc3ccccc3)ccc1C2=O | > 40 | > 40 | 1 | 0.1 |  |  |

Further lines, with some results ahead:

| EC50 [1] [µM] | EC50 [2] [µM] | ΔTm [3] [°C] | ΔTm [4] [°C] | Structure (SMILES) | IC50 [5] [µM] | IC50 [6] [µM] |
| --- | --- | --- | --- | --- | --- | --- |
| > 40 | 25 | 9.2 | 6.1 | C[C@H](N)C(=O)NCC(=O)Nc1ccc2c(c1)C(=O)c1ccc(NC(=O)CNC(=O)[C@H](C)N)cc1C2=O | 17 | 43 |
| > 40 | > 40 | 6 | 0.5 | CC(C)[C@H](N)C(=O)NCC(=O)Nc1ccc2c(c1)C(=O)c1ccc(NC(=O)CNC(=O)[C@@H](N)C(C)C)cc1C2=O |  |  |
| > 40 | > 40 | 5.7 | 0 | CC[C@H](C)[C@H](N)C(=O)NCCC(=O)Nc1ccc2c(c1)C(=O)c1ccc(NC(=O)CCNC(=O)[C@@H](N)[C@@H](C)CC)cc1C2=O |  |  |
| 10 | 0.8 |  |  | NC(N)=NCCC[C@H](N)C(=O)NCCC(=O)Nc1ccc2c(c1)C(=O)c1ccc(NC(=O)CCNC(=O)[C@@H](N)CCCN=C(N)N)cc1C2=O |  |  |
| > 40 | > 40 | 3 | 0.4 | CC[C@H](C)[C@H](N)C(=O)NCCNC(=O)c1ccc2c(c1)C(=O)c1cc(C(=O)NCCNC(=O)[C@@H](N)[C@@H](C)CC)ccc1C2=O |  |  |
| > 40 | > 40 | 8.2 | 0.2 | C[C@H](N)C(=O)NCCC(=O)Nc1ccc2c(c1)C(=O)c1ccc(NC(=O)CCNC(=O)[C@H](C)N)cc1C2=O |  |  |
| > 40 | > 40 | 2.8 | 0.2 | CC[C@H](C)[C@H](N)C(=O)NCCC(=O)Nc1ccc2c(c1)C(=O)c1cc(NC(=O)CCNC(=O)[C@@H](N)[C@@H](C)CC)ccc1C2=O |  |  |
| > 40 | > 40 | 1.1 | 0.2 | CC[C@H](C)[C@H](N)C(=O)NCCNC(=O)c1ccc2c(c1)C(=O)c1ccc(C(=O)NCCNC(=O)[C@@H](N)[C@@H](C)CC)cc1C2=O |  |  |
| > 40 | > 40 | 6 | 0 | CC(C)[C@H](N)C(=O)NCCC(=O)Nc1ccc2c(c1)C(=O)c1ccc(NC(=O)CCNC(=O)[C@@H](N)C(C)C)cc1C2=O |  |  |
| 4 | 4 |  |  | NC(N)=NCCC[C@H](N)C(=O)NCCC(=O)Nc1ccc2c(c1)C(=O)c1cc(NC(=O)CCNC(=O)[C@@H](N)CCCN=C(N)N)ccc1C2=O |  |  |
| > 40 | > 40 | 3.8 | 0.7 | CC(C)C[C@H](N)C(=O)NCC(=O)Nc1ccc2c(c1)C(=O)c1ccc(NC(=O)CNC(=O)[C@@H](N)CC(C)C)cc1C2=O |  |  |
|  |  | 13.3 | 0.6 | N=C(N)NCCC[C@H](N)C(=O)NCCC(=O)Nc1ccc2c(c1)C(=O)c1cc(NC(=O)CCNC(=O)[C@@H](N)CCCNC(=N)N)ccc1C2=O |  |  |
